Results on 37 sequences are retold here after the array DNA melting data of Ke et al. (doi:10.1101/2024.01.08.574731).

The nature of data set [1]: folding enthalpy; higher = less favourable; fluorescence melt of hairpins on a sequencing array, two-state fit. The note with it: sodium 0.088 M. The procedure, abridged: (§1)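 Hairpins were imaged by Cy3 fluorescence on a sequenced MiSeq flow cell with annealed Cy3 and quencher oligos, in 50 mM Na-HEPES pH 8.0, 25 mM NaCl, in 2.5 °C steps up to 60 °C. Bootstrapped two-state fits of normalised signals gave melting temperature and folding enthalpy. Four replicates were combined by inverse variance, and fitted temperatures were raised by 9.35 °C to match UV melts.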

Data set [2] in a line: melting temperature; fluorescence melt of hairpins on a sequencing array, two-state fit, raised by 9.35 °C to match UV melts. The conditions noted are these: sodium 0.088 M. The procedure, abridged:
as §1

Regarding GGAACTGGAAACGGTTCC (((((.(....).))))), the folding enthalpy in data set [1] was -34.9 kcal/mol. In addition, in data set [2], the Tm was determined as 51 °C.

Consider GGAAGACGAAAGTCGTCC (((.(((....))).))), for which the folding enthalpy in data set [1] is -18.9 kcal/mol. Further, the Tm in data set [2] amounted to 56.2 °C.

For GGAAGAGGAAACCCTTCC (((((.(....).))))), in data set [1], the folding enthalpy is -30.7 kcal/mol. Moreover, the Tm in data set [2] worked out at 37.8 °C.

As to GGAAGCCCGAAAGGGTCC (((..(((....)))))), the folding enthalpy in data set [1] is -10.8 kcal/mol. Further, the Tm in data set [2] was 35.4 °C.

On to GGAAGCCGAAAGGCCTCC (((.(((....))).))), for which the folding enthalpy in data set [1] was -20.2 kcal/mol. Moreover, in data set [2], the Tm stood at 48.4 °C.

For GGAAGCGAAAGCTATCC ((((((....))).))), the folding enthalpy in data set [1] is -14.6 kcal/mol. Also, the Tm in data set [2] is 40.9 °C.

Regarding GGAAGCGAAAGCTCATCC ((((((....)))..))), the folding enthalpy in data set [1] was -10 kcal/mol. Moreover, the Tm in data set [2] stood at 29 °C.

GGAAGCGAAAGCTCTTCC ((((((....)))..))): the folding enthalpy in data set [1] is -18.9 kcal/mol. Also, the Tm in data set [2] was determined as 43 °C.

Regarding GGAAGCGAAAGCTGGTCC ((((((....)))..))), the folding enthalpy in data set [1] is -11.6 kcal/mol. The Tm in data set [2] worked out at 36 °C.

Take GGAAGGGGAAACTCTTCC (((((.(....).))))): the folding enthalpy in data set [1] is -39.7 kcal/mol. In addition, in data set [2], the Tm was 46.3 °C.

Regarding GGAAGTCCGAAAGGATCC (((..(((....)))))), the folding enthalpy in data set [1] was -11.9 kcal/mol. Moreover, in data set [2], the Tm worked out at 28.7 °C.

As to GGAAGTCGAAAGACGTCC (((.(((....))).))), the folding enthalpy in data set [1] was -23.7 kcal/mol. The Tm in data set [2] is 52.2 °C.

Regarding GGAAGTGGAAACACCTCC (((.(((....))).))), in data set [1], the folding enthalpy is -23.5 kcal/mol. In addition, the Tm in data set [2] worked out at 36.6 °C.

For GGAAGTGGAAACGCTTTC (.(((.(....).))).), the folding enthalpy in data set [1] is -19.6 kcal/mol. Further, the Tm in data set [2] is 31.4 °C.

Take GGAATACGAAAGTATCC (((.(((....)))))): the folding enthalpy in data set [1] was -17.9 kcal/mol. Moreover, the Tm in data set [2] worked out at 42.8 °C.

Consider GGAATCGAAAGATTTCC ((((((....))).))), for which the folding enthalpy in data set [1] is -27 kcal/mol. Further, in data set [2], the Tm is 41.5 °C.

In the case of GGAATCGAAAGATTTTCC ((((((....)))..))), the folding enthalpy in data set [1] was -17.7 kcal/mol. In data set [2], the Tm turned out to be 27.8 °C.

Turning to GGAATCGCGAAAGCGTCC (((..(((....)))))), the folding enthalpy in data set [1] was -8.44 kcal/mol. Also, in data set [2], the Tm came to 29.2 °C.

For the sequence GGAATCGGAAACGACTCC (((.(((....))).))), in data set [1], the folding enthalpy was -28.9 kcal/mol. For the same sequence, the Tm in data set [2] came out at 40.4 °C.

As to GGAATCGGAAACGATTTC (.(((((....))))).), the folding enthalpy in data set [1] was -33.3 kcal/mol. In data set [2], the Tm worked out at 47.9 °C.

As to GGAATCGGAAACGGTTCC ((((.((....)).)))), the folding enthalpy in data set [1] was -44.5 kcal/mol. Also, in data set [2], the Tm amounted to 52.2 °C.

In the case of GGAATGGGAAACCACTCC (((.(((....))).))), the folding enthalpy in data set [1] was -33.6 kcal/mol. In data set [2], the Tm stood at 33.7 °C.

For GGAATGGGAAACCATTCC (((((((....))))))), the folding enthalpy in data set [1] is -45.1 kcal/mol. Moreover, the Tm in data set [2] worked out at 60.4 °C.

On to GGAATGGGAAACCGTTCC ((((.((....)).)))), for which, in data set [1], the folding enthalpy was -39.1 kcal/mol. In data set [2], the Tm is 50.8 °C.

Regarding GGAATGGGAAACCGTTTC (.((.((....)).)).), in data set [1], the folding enthalpy was -18 kcal/mol. Moreover, in data set [2], the Tm was 30.7 °C.

As for GGAATTGCGAAAGCATCC (((..(((....)))))), the folding enthalpy in data set [1] was -9.07 kcal/mol. The Tm in data set [2] turned out to be 30.3 °C.

For GGAATTGGAAACAACTCC (((.(((....))).))), in data set [1], the folding enthalpy was -22.2 kcal/mol. In addition, the Tm in data set [2] was 30.3 °C.

GGAATTGGAAACAATCCC ((.((((....)))).)): the folding enthalpy in data set [1] was -20.1 kcal/mol. For the same sequence, the Tm in data set [2] is 35.6 °C.

As for GGACAAGCGAAAGCTTCC (((..(((....)))))), the folding enthalpy in data set [1] was -12.3 kcal/mol. Also, the Tm in data set [2] is 29.2 °C.

On to GGACAAGGAAACTCGTCC ((((.((....)).)))), for which the folding enthalpy in data set [1] is -29.2 kcal/mol. Further, the Tm in data set [2] came to 39.2 °C.

With GGACAATCGAAAGATTCC (((..(((....)))))), in data set [1], the folding enthalpy is -8.86 kcal/mol. In addition, the Tm in data set [2] came out at 27.5 °C.

As to GGACACACGAAAGTGTCC (((..(((....)))))), the folding enthalpy in data set [1] is -30.7 kcal/mol. Moreover, the Tm in data set [2] came to 57.9 °C.

With GGACACCGAAAGGTATCC (((.(((....))).))), the folding enthalpy in data set [1] was -30.4 kcal/mol. The Tm in data set [2] turned out to be 47.5 °C.

GGACACGAAAGTGATCC ((((((....))).))): the folding enthalpy in data set [1] is -21.7 kcal/mol. Moreover, in data set [2], the Tm came out at 48.5 °C.

For the sequence GGACACGAAAGTGCTTCC ((((((....)))..))), the folding enthalpy in data set [1] was -20.4 kcal/mol. Also, the Tm in data set [2] was 40.4 °C.

For the sequence GGACACGAAAGTGGTCC ((((((....))).))), in data set [1], the folding enthalpy is -21.6 kcal/mol. Moreover, in data set [2], the Tm was 57 °C.

As to GGACACGCGAAAGCGTCC (((..(((....)))))), the folding enthalpy in data set [1] was -9.09 kcal/mol. Moreover, the Tm in data set [2] amounted to 42.1 °C.
